# Published values pooled from the literature.
Structure (SMILES),cell line,test,test system,setting,measurement,result
CN1CCC(NCc2cccc(-c3ccc(S(=O)(=O)NCc4ccccc4)cc3)c2)CC1,HEK293,"cell growth or viability, MTT",,24 h,CC50,32.3 µM
CCS(=O)(=O)Nc1cccc(-c2cn(C)c(=O)c3ccccc23)c1,MDCK-MDR1,,Caco-2,,Papp,15 ×10⁻⁶ cm/s
O=C(O)/C=C/C=C/c1cccc(Oc2cc(Cl)cc(Cl)c2)c1,HEK293,"cell growth or viability, MTT",,24 h,CC50,> 200 µM
CC1c2cc(c(O)cc2O)C(C)c2cc(c(O)cc2O)C(C)c2cc(c(O)cc2O)C(C)c2cc1c(O)cc2O (stereo not drawn),HEK293,"cell growth or viability, MTT",,24 h,CC50,14.9 µM
Cc1ccc2c(=O)n(-c3ccc(F)cc3)c(CCN3C(=O)c4cccc(OC(C)C)c4C3=O)nc2c1,MDCK-MDR1,,Caco-2,"1 µM, 90 min, pH 7.4",Papp A→B,30 ×10⁻⁶ cm/s
Cn1cnc2c1c(=O)n(CC(=O)Nc1c(Cl)cccc1Cl)c(=O)n2C,NCI-H1975,"cell growth or viability, MTT",,6.3 µg,viability,56.1%
Cc1ccc2c(c1C)NC(=O)[C@]21NN=C(c2ccccc2)S1,HEK293,"cell growth or viability, MTT",,24 h,CC50,100 µM
O=c1cccccc1SSc1cccccc1=O,HepDES19,"cell growth or viability, MTS",,72 h,CC50,9.6 µM
CC(C)Cn1c(=O)n(C)c(=O)c2c(-c3cncn3C)n(Cc3cccc4ccccc34)nc21,HEK293,"cell growth or viability, MTT",,24 h,CC50,> 200 µM
CC1c2cc(c(O)c(O)c2O)C(C)c2cc(c(O)c(O)c2O)C(C)c2cc(c(O)c(O)c2O)C(C)c2cc1c(O)c(O)c2O (stereo not drawn),HEK293,"cell growth or viability, ATP luminescence",,24 h,CC50,102 µM
CCS(=O)(=O)Nc1ccc(OCCOCCOCCOCCOc2ccc(NS(=O)(=O)CC)cc2-c2cn(C)c(=O)c3ccccc23)c(-c2cn(C)c(=O)c3ccccc23)c1,MDCK-MDR1,,Caco-2,,Papp,0.13 ×10⁻⁶ cm/s
O=C(Sc1cccccc1=O)c1ccccc1C(F)(F)F,HepDES19,"cell growth or viability, MTS",,72 h,CC50,8.6 µM
COC(=O)c1ccccc1-c1c2ccc(=N)cc-2oc2cc(N)ccc12,MDR1,,MDCK-MDR1,"5 µM, 2 h, pH 7.4",efflux ratio,4.92
COc1ccc2cc3[n+](cc2c1OC)CCc1cc2c(cc1-3)OCO2,MDCK-MDR1,,Caco-2,"10 µg/mL, 4 h",Papp A→B,0.39 ×10⁻⁶ cm/s
O=C(Sc1cccccc1=O)c1ccc(C(F)(F)F)cc1,HepDES19,"cell growth or viability, MTS",,72 h,CC50,56.1 µM
